According to ChEMBL document CHEMBL3407388, “Synthesis, anticancer activity and molecular docking studies on a series of heterocyclic trans-cyanocombretastatin analogues as antitubulin agents” (2015):

What was measured:
Assay type in all cases: functional
[1] = tested on: SW-620; experiment: Cytotoxicity against human SW620 cells assessed as growth inhibition after 48 hrs by SRB assay; details: SW-620, 48 h
[2] = Cytotoxicity against human NCI-ADR-RES cells assessed as growth inhibition after 48 hrs by SRB assay
Summary of the method: (§1)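 NCI 60-cell panel; compounds passing a single-dose screen (10−5 M, 48 h) were tested at five 10-fold dilutions (10−4 to 10−8 M) with 48 h drug exposure. GI50 is the molar concentration giving 50% reduction in net cell growth relative to cell numbers on day 0.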

[3] = Cytotoxicity against human PC3 cells assessed as growth inhibition after 48 hrs by SRB assay; details: PC-3, 48 h; summary of the method: as §1
[4] = tested on: U-251; experiment: Cytotoxicity against human U251 cells assessed as growth inhibition after 48 hrs by SRB assay; details: U-251, 48 h
[5] = Cytotoxicity against human OVCAR4 cells assessed as growth inhibition after 48 hrs by SRB assay; details: OVCAR-4, 48 h; summary of the method: as §1
[6] = tested on: MOLT-4; experiment: Cytotoxicity against human MOLT4 cells assessed as growth inhibition after 48 hrs by SRB assay; details: MOLT-4, 48 h; summary of the method: as §1
[7] = tested on: HT-29; experiment: Cytotoxicity against human HT-29 cells assessed as growth inhibition after 48 hrs by SRB assay; details: HT-29, 48 h; summary of the method: as §1
[8] = Cytotoxicity against human UO31 cells assessed as growth inhibition after 48 hrs by SRB assay; details: UO-31, 48 h
[9] = tested on: SN12C; experiment: Cytotoxicity against human SN12C cells assessed as growth inhibition after 48 hrs by SRB assay; summary of the method: as §1
[10] = tested on: SF-539; experiment: Cytotoxicity against human SF539 cells assessed as growth inhibition after 48 hrs by SRB assay; details: SF-539, 48 h; summary of the method: as §1
[11] = tested on: DU-145; experiment: Cytotoxicity against human DU145 cells assessed as growth inhibition after 48 hrs by SRB assay; details: DU-145, 48 h; summary of the method: as §1
[12] = tested on: SK-MEL-5; experiment: Cytotoxicity against human SK-MEL-5 cells assessed as growth inhibition after 48 hrs by SRB assay; details: SK-MEL-5, 48 h; summary of the method: as §1
[13] = tested on: K562; experiment: Cytotoxicity against human K562 cells assessed as growth inhibition after 48 hrs by SRB assay; details: K562, 48 h; summary of the method: as §1
[14] = tested on: SK-OV-3; experiment: Cytotoxicity against human SKOV3 cells assessed as growth inhibition after 48 hrs by SRB assay; details: SK-OV-3, 48 h; summary of the method: as §1
[15] = tested on: NCI-H226; experiment: Cytotoxicity against human NCI-H226 cells assessed as growth inhibition after 48 hrs by SRB assay; details: NCI-H226, 48 h; summary of the method: as §1
[16] = tested on: MDA-MB-435; experiment: Cytotoxicity against human MDA-MB-435 cells assessed as growth inhibition after 48 hrs by SRB assay; details: MDA-MB-435, 48 h; summary of the method: as §1
[17] = tested on: TK-10; experiment: Cytotoxicity against human TK10 cells assessed as growth inhibition after 48 hrs by SRB assay; details: TK-10, 48 h
[18] = tested on: HCC 2998; experiment: Cytotoxicity against human HCC2998 cells assessed as growth inhibition after 48 hrs by SRB assay; details: HCC 2998, 48 h; summary of the method: as §1
[19] = tested on: CAKI-1; experiment: Cytotoxicity against human Caki1 cells assessed as growth inhibition after 48 hrs by SRB assay; details: CAKI-1, 48 h; summary of the method: as §1
[20] = tested on: LOX IMVI; experiment: Cytotoxicity against human LOXIMVI cells assessed as growth inhibition after 48 hrs by SRB assay; summary of the method: as §1
[21] = tested on: SF-268; experiment: Cytotoxicity against human SF268 cells assessed as growth inhibition after 48 hrs by SRB assay; details: SF-268, 48 h; summary of the method: as §1
[22] = tested on: NCI-H460; experiment: Cytotoxicity against human NCI-H460 cells assessed as growth inhibition after 48 hrs by SRB assay; details: NCI-H460, 48 h; summary of the method: as §1
[23] = tested on: COLO 205; experiment: Cytotoxicity against human COLO205 cells assessed as growth inhibition after 48 hrs by SRB assay; details: COLO 205, 48 h; summary of the method: as §1
[24] = tested on: SF-295; experiment: Cytotoxicity against human SF295 cells assessed as growth inhibition after 48 hrs by SRB assay; details: SF-295, 48 h; summary of the method: as §1
[25] = Cytotoxicity against human UACC62 cells assessed as growth inhibition after 48 hrs by SRB assay; details: UACC-62, 48 h
[26] = tested on: M14; experiment: Cytotoxicity against human M14 cells assessed as growth inhibition after 48 hrs by SRB assay; details: M14, 48 h; summary of the method: as §1
[27] = tested on: KM12; experiment: Cytotoxicity against human KM12 cells assessed as growth inhibition after 48 hrs by SRB assay; details: KM12, 48 h; summary of the method: as §1
[28] = tested on: SNB-19; experiment: Cytotoxicity against human SNB19 cells assessed as growth inhibition after 48 hrs by SRB assay; details: SNB-19, 48 h; summary of the method: as §1
[29] = Cytotoxicity against human HCT15 cells assessed as growth inhibition after 48 hrs by SRB assay; details: HCT-15, 48 h; summary of the method: as §1
[30] = tested on: 786-0; experiment: Cytotoxicity against human 786-0 cells assessed as growth inhibition after 48 hrs by SRB assay; details: 786-0, 48 h; summary of the method: as §1
[31] = tested on: A498; experiment: Cytotoxicity against human A498 cells assessed as growth inhibition after 48 hrs by SRB assay; details: A498, 48 h; summary of the method: as §1
[32] = Cytotoxicity against human OVCAR5 cells assessed as growth inhibition after 48 hrs by SRB assay; details: OVCAR-5, 48 h; summary of the method: as §1
[33] = tested on: MDA-MB-231; experiment: Cytotoxicity against human MDA-MB-231 cells assessed as growth inhibition after 48 hrs by SRB assay; details: MDA-MB-231, 48 h; summary of the method: as §1
[34] = Cytotoxicity against human HCT116 cells assessed as growth inhibition after 48 hrs by SRB assay; details: HCT-116, 48 h; summary of the method: as §1
[35] = tested on: HL-60(TB); experiment: Cytotoxicity against human HL-60(TB) cells assessed as growth inhibition after 48 hrs by SRB assay; details: HL-60, 48 h
Summary of the method: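 NCI 60-cell panel, leukemia subpanel. Five-dose screen at 10-fold dilutions from 10−4 to 10−8 M with 48 h drug exposure. GI50 is the molar concentration giving 50% reduction in net cell growth compared with cell numbers on day 0.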

[36] = tested on: NCI-H23; experiment: Cytotoxicity against human NCI-H23 cells assessed as growth inhibition after 48 hrs by SRB assay; details: NCI-H23, 48 h; summary of the method: as §1
[37] = tested on: MCF7; experiment: Cytotoxicity against human MCF7 cells assessed as growth inhibition after 48 hrs by SRB assay; details: MCF7, 48 h; summary of the method: as §1
[38] = Cytotoxicity against human OVCAR8 cells assessed as growth inhibition after 48 hrs by SRB assay; details: OVCAR-8, 48 h; summary of the method: as §1
[39] = Cytotoxicity against human OVCAR3 cells assessed as growth inhibition after 48 hrs by SRB assay; details: OVCAR-3, 48 h; summary of the method: as §1
[40] = tested on: IGROV-1; experiment: Cytotoxicity against human IGROV1 cells assessed as growth inhibition after 48 hrs by SRB assay; details: IGROV-1, 48 h; summary of the method: as §1
[41] = tested on: BT-549; experiment: Cytotoxicity against human BT549 cells assessed as growth inhibition after 48 hrs by SRB assay; details: BT-549, 48 h; summary of the method: as §1
[42] = tested on: SNB-75; experiment: Cytotoxicity against human SNB75 cells assessed as growth inhibition after 48 hrs by SRB assay; details: SNB-75, 48 h
[43] = tested on: RPMI-8226; experiment: Cytotoxicity against human RPMI8226 cells assessed as growth inhibition after 48 hrs by SRB assay; details: RPMI-8226, 48 h; summary of the method: as §1

SMILES: COc1cc(/C(C#N)=C/c2cc3ccccc3[nH]2)cc(OC)c1OC
- GI50 [1]: < 10 nM
- GI50 [2]: < 10 nM
- GI50 [3]: < 10 nM
- GI50 [4]: < 10 nM
- GI50 [5]: 15200 nM
- GI50 [6]: 23 nM
- GI50 [7]: < 10 nM
- GI50 [8]: < 10 nM
- GI50 [9]: < 10 nM
- GI50 [10]: < 10 nM
- GI50 [11]: < 10 nM
- GI50 [12]: < 10 nM
- GI50 [13]: < 10 nM
- GI50 [14]: < 10 nM
- GI50 [15]: < 10 nM
- GI50 [16]: < 10 nM
- GI50 [17]: < 10 nM
- GI50 [18]: 18 nM
- GI50 [19]: < 10 nM
- GI50 [20]: < 10 nM
- GI50 [21]: 15 nM
- GI50 [22]: < 10 nM
- GI50 [23]: 16 nM
- GI50 [24]: < 10 nM
- GI50 [25]: < 10 nM
- GI50 [26]: < 10 nM
- GI50 [27]: < 10 nM
- GI50 [28]: < 10 nM
- GI50 [29]: < 10 nM
- GI50 [30]: < 10 nM
- GI50 [31]: < 10 nM
- GI50 [32]: 80 nM
- GI50 [33]: 14 nM
- GI50 [34]: < 10 nM
- GI50 [35]: < 10 nM
- GI50 [36]: < 10 nM
- GI50 [37]: 16 nM
- GI50 [38]: < 10 nM
- GI50 [39]: < 10 nM
- GI50 [40]: < 10 nM
- GI50 [41]: < 10 nM
- GI50 [42]: < 10 nM
- GI50 [43]: < 10 nM

SMILES: COc1ccc(/C(C#N)=C/c2cc3ccccc3[nH]2)cc1OC
- GI50 [1]: 42 nM
- GI50 [2]: 40 nM
- GI50 [3]: 62 nM
- GI50 [4]: 75 nM
- GI50 [5]: 735 nM
- GI50 [6]: 84 nM
- GI50 [7]: 48 nM
- GI50 [8]: 71 nM
- GI50 [9]: 779 nM
- GI50 [10]: 47 nM
- GI50 [11]: 206 nM
- GI50 [12]: 142 nM
- GI50 [13]: 39 nM
- GI50 [14]: 394 nM
- GI50 [15]: 399 nM
- GI50 [16]: 21 nM
- GI50 [17]: 5560 nM
- GI50 [18]: 366 nM
- GI50 [19]: 103 nM
- GI50 [20]: 64 nM
- GI50 [21]: 1480 nM
- GI50 [22]: 53 nM
- GI50 [23]: 232 nM
- GI50 [24]: 36 nM
- GI50 [25]: 38 nM
- GI50 [26]: 39 nM
- GI50 [27]: 76 nM
- GI50 [28]: 189 nM
- GI50 [29]: 48 nM
- GI50 [30]: 602 nM
- GI50 [31]: 40 nM
- GI50 [32]: 471 nM
- GI50 [33]: 291 nM
- GI50 [34]: 44 nM
- GI50 [35]: 34 nM
- GI50 [36]: 236 nM
- GI50 [37]: 289 nM
- GI50 [38]: 326 nM
- GI50 [39]: 34 nM
- GI50 [40]: 482 nM
- GI50 [41]: 97.8 nM
- GI50 [42]: 36 nM
- GI50 [43]: 151 nM
